Assay: Toxicity liver stage against HepG2, at 10uM
Assay type: cell-based
Set-up: test concentration 10 uM, cell line HepG2-A16-CD81EGFP
Conditions: human, HepG2-A16-CD81EGFP cells; read-out: INHIBITION
Summary of the method: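 Uninfected HepG2-A16-CD81EGFP cells, 3 × 10^3 per well, 1536-well, plated on prespotted compound at 10 μM final, parasite-free screening media added to match infected plates; puromycin 10 μM positive, DMSO 0.5% negative; run in parallel with 48 h PbLuc assay at 37 °C, 5% CO2; viability by CellTiter-Glo luminescence, normalized to controls.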

Going from Cc1ccc(Br)cc1S(=O)(=O)NCCc1nnc[nH]1 to Cc1ccc(CNC(=O)NC(C)CCS(C)(=O)=O)cc1F (stereo not given), the cytotoxicity at 10 µM falls from -5.89% to -146%.

Compared with O=C(CN(CC1CCC1)CC(F)(F)F)N1CCCC1, Cc1c(C(=O)NCCC(=O)N2CCCC2)oc2c(F)cccc12 is higher in cytotoxicity at 10 µM: 1.84% for the first, 5.87% for the second.

Going from COc1cc(C)sc1C(=O)N1CCCCC1c1ccccn1 (stereo not given) to COc1ccc(C)cc1CN1CCC(c2cc3ncccc3cn2)CC1, the cytotoxicity at 10 µM rises from 0.864% to 20.5%.

First: Cc1ccc(CSc2nc(N)cc(NCC(=O)N3CCNCC3)n2)cc1
Second: Cc1ccc(CN2CCN(c3ncccc3C(N)=O)CC2CCO)cc1 (stereo not given)
The cytotoxicity at 10 µM of the first is higher: -4.62% for the first, -13.3% for the second.

Going from CC(C)CC(C(=O)N(C)Cc1ncnn1C)N1CCCCC1=O (stereo not given) to Cc1nn(C)c2ncc(NC(=O)N(C)Cc3cnn(C)c3)cc12, the cytotoxicity at 10 µM falls from -0.159% to -0.768%.

Going from CCN1CCC2(CC1)CN(C(=O)c1cccnc1)c1ccc(Cl)cc12 to CC(C)N1CCC2(CC1)CC(c1cccnc1)C(=O)N2 (stereo not given), the cytotoxicity at 10 µM rises from -111% to -67.2%.

Going from CC(C)NC(=O)COc1cccc(-c2nc(C(C)C)no2)c1 to CC(C)Cc1noc(COc2ccc(N(C)C(N)=O)cc2)n1, the cytotoxicity at 10 µM rises from -5.77% to 34.4%.

First: O=C1CC2(CCCNC2)C(=O)N1Cc1ccccc1 (stereo not given)
Second: C[C@@H]1CN(CCC(=O)N(C)Cc2ccccc2)C[C@@]1(O)C1CCC1
The cytotoxicity at 10 µM of the first is higher: 12.1% for the first, -6.95% for the second.

First: CN(C)C1(CNc2nccc(C3CCCC3)n2)CCOCC1
Second: CN1CCC(c2nnc3ccc(C(=O)NC4CCCC4)cn23)C1 (stereo not given)
The cytotoxicity at 10 µM of the first is higher: -1.3% for the first, -1.37% for the second.

Compared with O=C(CCCSc1ccc(NC(=O)C2CC2)nn1)NCC1CCCO1 (stereo not given), c1c[nH]c(CN2CCCC(Cc3ccc(NC4CCCC4)nn3)C2)n1 (stereo not given) is higher in cytotoxicity at 10 µM: -4.45% for the first, -3.95% for the second.

Going from Cc1cc(C(=O)Nc2cnn(CC(F)(F)F)c2)nc(N2CCOCC2)n1 to Cc1ncsc1CCN(C)C(=O)C(c1cccnc1)N1CCOCC1 (stereo not given), the cytotoxicity at 10 µM falls from -2.02% to -6.02%.

Going from CC(C)OCCSc1nnnn1C1CCOCC1 to Cc1noc(C)c1CN1C(=O)[C@@H]2CC[C@H]1CN(Cc1cccc(O)c1)C2, the cytotoxicity at 10 µM rises from -0.494% to 4.42%.

Compared with O=c1oc(-c2cccs2)nn1CC1(O)CCCCC1, O=C1CCC(CCC(=O)N2CCC2c2cccs2)=NN1 (stereo not given) is lower in cytotoxicity at 10 µM: 8.52% for the first, 6.13% for the second.

First: Cc1cc2ccccc2n1CCC(=O)NCCS(C)(=O)=O
Second: Cc1ccccc1CNC(=O)Cc1c(C)nc2cc(=O)[nH]n2c1C
The cytotoxicity at 10 µM of the first is lower: -5.79% for the first, -2.35% for the second.

Going from O=C(c1nsc(Cl)c1Cl)N1CCc2nc3sccc3c(=O)n2CC1 to CC(C)(C)CC(=O)N1CCc2sccc2C1, the cytotoxicity at 10 µM rises from -20.4% to 3.61%.

Going from COc1ccccc1C(=O)Nc1cc(CC(C)C)nn1C to COCCCNC(=O)C(C)n1nc(-c2ccco2)cc(N)c1=O (stereo not given), the cytotoxicity at 10 µM rises from -12.5% to 0.152%.

Compared with Cc1cccc2c1N(C)C(=O)C21CC(=O)Nc2c1cnn2C(C)(C)C (stereo not given), Cc1nn(C)c(C)c1CCC(=O)Nc1cn(C)c(=O)n(C)c1=O is higher in cytotoxicity at 10 µM: -1.65% for the first, 20.6% for the second.

First: CN(CCc1ccccn1)C(=O)CCC1CCCN(c2ccncc2)C1 (stereo not given)
Second: O=C(c1ccc(F)cc1)N1CCN2C[C@H](OCc3ccccn3)C[C@H]2C1
The cytotoxicity at 10 µM of the first is lower: -3.48% for the first, 2.8% for the second.

Compared with Cc1nc(O)cc(C2CCCN(C(=O)c3cccc(N(C)C)c3)C2)n1 (stereo not given), CCN(Cc1ccncc1)c1cc(C2CCNCC2)nc(C)n1 is higher in cytotoxicity at 10 µM: -6.47% for the first, 4.34% for the second.

Compared with CCS(=O)(=O)N1CCOC2(COCCN(C(C)=O)C2)C1 (stereo not given), CN1CCN(C(=O)c2cccc(CN3CCOCC3)c2)CC1 is lower in cytotoxicity at 10 µM: 15.7% for the first, 2.46% for the second.

Going from CN(Cc1ccco1)C(=O)Nc1cc(C(F)(F)F)c[nH]c1=O to Cc1noc(C)c1CN(C)c1nccc(C(F)(F)F)n1, the cytotoxicity at 10 µM falls from 2.79% to -4.73%.

First: Cc1nc[nH]c1CN1CCCn2nc(CN3CCC(F)(F)CC3)cc2C1
Second: Cc1nc[nH]c1CN1CCCC12CCN(c1nc3ccccc3s1)CC2
The cytotoxicity at 10 µM of the first is higher: 0.13% for the first, -0.369% for the second.

Compared with Cc1cncc(C(=O)NCCSCc2cccs2)c1, CCCc1cc(C(=O)N(C)Cc2cccc3cnccc23)n(C)n1 is higher in cytotoxicity at 10 µM: -6.48% for the first, 0.109% for the second.

First: CCNC(=O)CNC(=O)Nc1c(F)cc(F)cc1-c1ccccc1
Second: Clc1cccc(C(CNCc2ccccn2)N2CCOCC2)c1 (stereo not given)
The cytotoxicity at 10 µM of the first is higher: -7.55% for the first, -12% for the second.

Going from CCc1cc(=O)[nH]c2nnc(SCC(=O)OC)n12 to CCOC(=O)CCn1cnc2onc(-c3cc(OC)ccc3Cl)c2c1=O, the cytotoxicity at 10 µM falls from -16.6% to -19%.

Compared with CCC(=O)N1CCC(c2ncc3c(n2)CCNC3)CC1, CCn1nc(C)c(CCNC(=O)C2CCCN(C(=O)COC)C2)c1C (stereo not given) is higher in cytotoxicity at 10 µM: -22.5% for the first, -0.367% for the second.

Going from CCO[C@@H]1CCN(c2ccc(C)nn2)[C@@H]1Cc1cnn(C)c1 to COc1cc(OC)cc(N2CCC(NC(=O)c3cccn3C)CC2)c1, the cytotoxicity at 10 µM falls from 2.2% to -2.1%.

O=C(Nc1cccc(Cl)c1)c1nn(C2CCS(=O)(=O)C2)c2c1CCCC2 (stereo not given) showed a cytotoxicity at 10 µM of -12.9%.
